Published values collected from several papers.
Target: Serine/threonine-protein kinase NLK (NLK, Homo sapiens, UniProt Q9UBE8)
Residues used in one study (Q9UBE8 1-527): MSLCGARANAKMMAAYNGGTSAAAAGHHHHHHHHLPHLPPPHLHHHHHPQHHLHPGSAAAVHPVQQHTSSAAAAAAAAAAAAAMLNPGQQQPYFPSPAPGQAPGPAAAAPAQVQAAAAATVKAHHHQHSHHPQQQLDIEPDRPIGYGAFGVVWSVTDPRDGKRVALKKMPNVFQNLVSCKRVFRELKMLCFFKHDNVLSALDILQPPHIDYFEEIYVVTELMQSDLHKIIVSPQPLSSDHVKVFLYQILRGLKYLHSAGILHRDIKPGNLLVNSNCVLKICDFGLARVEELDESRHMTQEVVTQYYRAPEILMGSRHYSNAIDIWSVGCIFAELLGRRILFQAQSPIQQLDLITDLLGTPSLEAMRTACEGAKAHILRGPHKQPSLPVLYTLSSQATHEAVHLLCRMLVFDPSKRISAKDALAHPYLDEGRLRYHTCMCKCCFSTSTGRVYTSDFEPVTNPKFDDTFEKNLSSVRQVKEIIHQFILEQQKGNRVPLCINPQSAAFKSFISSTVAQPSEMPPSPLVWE

| Structure (SMILES) | assay | setting | remaining binding [%] |
| --- | --- | --- | --- |
| O=C(NCc1ncc(C(F)(F)F)cc1Cl)c1ccc2c(c1)C1(CCS(=O)(=O)CC1)[C@@H](C1CC1)N2S(=O)(=O)c1ccc(F)cc1 | cell-free assay, competition with immobilised ligand | 1 µM | 89 |
| c1cnn2ncc(-c3ccnc(N4CCC45COC5)n3)c2c1 | binding | 1 µM | 87 |
| C[C@@H](c1ccc(-n2cnc3c(N)ncnc32)cc1)N1CCc2nn(C)c(Cc3ccccc3)c2C1=O | binding, competition with immobilised ligand | 0.1 µM | 80 |
| CN(C)c1ncnc(-c2ccc3nc(Nc4cc(CN5CCN(C(=O)CC(F)(F)F)CC5)ccn4)[nH]c3c2)c1Cl | cell-free assay, competition with immobilised ligand | 1 µM | 88 |
| O=C(c1ccc(Nc2ncc(Cl)c(-c3cc4ccccc4s3)n2)cc1)N1CCC(N2CCCC2)CC1 | binding, competition with immobilised ligand | 1 µM | 72 |
| CNC(=O)c1ccc(Nc2ncc(C(F)(F)F)c(NCc3nccnc3N(C)S(C)(=O)=O)n2)cc1 | cell-free assay, competition with immobilised ligand | 0.1 µM | 100 |
| COc1cnc(Nc2cccc(S(N)(=O)=O)c2)nc1N1CCN(c2ccccc2)CC1 | binding, competition with immobilised ligand | 1 µM | 96 |
| O=C(NCCCN1CCOCC1)c1ccc(Nc2ncc(Cl)c(-c3ccc(Cl)s3)n2)cc1 | binding, competition with immobilised ligand | 1 µM | 100 |
| C=CC(=O)N1CCC(C(=O)NCC(=O)N2CCN(c3nc(-c4cnc(N)nc4C(F)F)nc(N4CCOCC4)n3)CC2)CC1 | binding, competition with immobilised ligand | 1 µM | 94 |
| COc1ncc2cc3ccccc3nc2c1C#N | binding, competition with immobilised ligand | 5 µM | 100 |
| C[C@H]1CCN(c2nccc(-c3cnn4ncccc34)n2)C1 | binding | 1 µM | 100 |
| CO[C@@H](C)c1c(Nc2ccc([C@@H](N(C)C(=O)C3CCS(=O)(=O)CC3)C(F)(F)F)cc2)cnc2cc(Cl)nn12 | cell-free assay, competition with immobilised ligand | 1 µM | 84 |
| O=C(NCC1CCOCC1)c1n[nH]cc1NC(=O)c1c(F)cccc1F | binding, competition with immobilised ligand | 1 µM | 85 |
| O=C(Nc1ccc(Oc2ccc(F)cc2)cc1)N1CCc2ncccc2[C@H]1c1ccc(F)cc1 | cell-free assay, competition with immobilised ligand | 1 µM | 87 |
| N[C@H]1CCN(c2nccc(-c3cnn4ncccc34)n2)C1 | binding | 1 µM | 76 |
| O=C(O)[C@@H]1[C@@H](Cn2nnc3ccccc3c2=O)CC[C@H]1C(=O)c1ccc(OCCC2CCOCC2)cc1 | cell-free assay, competition with immobilised ligand | 1 µM | 86 |
| Cc1cnn2ncc(-c3ccnc(N(C)C)n3)c2c1 | binding | 1 µM | 100 |
| O=C1CCc2cc(Nc3cc(OC4CCOCC4)c([N+](=O)[O-])cc3Cl)ccc2N1 | cell-free assay, competition with immobilised ligand | 1 µM | 100 |
| CC1CCCN1c1nccc(-c2cnn3ncccc23)n1 (stereo not shown) | binding | 1 µM | 78 |
| COc1cnc(Nc2cccc(S(N)(=O)=O)c2)nc1N1CCN(c2ccccc2)C(=O)C1 | binding, competition with immobilised ligand | 1 µM | 100 |
| O=C(NCCCN1CCOCC1)c1ccc(Nc2nccc(-c3cc4ccccc4s3)n2)cc1 | binding, competition with immobilised ligand | 1 µM | 94 |
| CN(c1nccc(-c2cnn3ncccc23)n1)C1CC1 | binding | 1 µM | 77 |
